Measurements gathered from unrelated publications.
Protocols differ between the studies behind these lines. pIC50: −log10 of the molar value.
Target: Acetylcholinesterase (ACHE, Homo sapiens, UniProt P22303)
Observed: enzyme activity
Mode: inhibitor

SMILES	technique	pIC50
O=c1cc(CSc2ccc(N=Cc3ccc(Cl)cc3)cc2)occ1O	Ellman	5.88
Cc1cccc(C)c1NC(=O)CSc1nnc(COc2ccc3ccccc3c2)n1-c1ccccc1	Ellman	6.00
COc1cc(-c2nc3ccccc3s2)cc2c1OCC(=O)N2CC(=O)N[C@@H](C)C(=O)O	Ellman	< 3.54
O=c1cc(CSc2ccc(N=Cc3cccc(F)c3)cc2)occ1O	Ellman	4.58
CC[C@@H](C)[C@H](NC(=O)CN1C(=O)COc2c(OC)cc(-c3nc4ccccc4s3)cc21)C(=O)O	Ellman	< 3.58
O=c1cc(CSc2ccc(N=Cc3cccc(Cl)c3)cc2)occ1O	Ellman	4.88
Cc1cc(C)cc(NC(=O)CSc2nnc(COc3ccc4ccccc4c3)n2-c2ccccc2)c1	Ellman	5.95
CC(C)c1cc2c(c(O)c1O)[C@@]1(C(=O)O)CCCC(C)(C)[C@@H]1CC2		9.11
O=c1cc(CSc2ccc(N=Cc3ccc([N+](=O)[O-])cc3)cc2)occ1O	Ellman	5.08
COc1cc(-c2nc3ccccc3s2)cc(NC(C)=O)c1OCC(=O)N[C@H](C(=O)O)C(C)C	Ellman	< 3.57
CCOc1ccc(NC(=O)CSc2nnc(COc3ccc4ccccc4c3)n2-c2ccccc2)cc1	Ellman	6.09
CC(C)c1cc2c(c(O)c1O)[C@@]13CCCC(C)(C)[C@@H]1[C@H](OC3=O)[C@H]2O		9.13
COc1cc(-c2nc3ccccc3s2)cc2c1OCC(=O)N2CC(=O)N[C@H](C(=O)O)C(C)C	Ellman	< 3.56
Cc1ccc(NC(=O)CSc2nnc(COc3ccc4ccccc4c3)n2-c2ccccc2)cc1C	Ellman	6.11
CC[C@H](C)[C@@H](NC(=O)COc1c(NC(C)=O)cc(-c2nc3ccccc3s2)cc1OC)C(=O)O	Ellman	< 3.58
CC(=O)c1c(C)c2cnc(Nc3ccc(C4CCN(CCS(C)(=O)=O)CC4)cn3)nc2n(C2CCCC2)c1=O		6.60
